Our source for the Ki and IC50 values is ChEMBL document CHEMBL6134774, “Novel benzenesulfonamides containing a dual triazole moiety with selective carbonic anhydrase inhibition and anticancer activity” (RSC Med Chem, 2025).

One assay has as its target Carbonic anhydrase 9 (Homo sapiens, UniProt Q16790). The experiment in a line: Inhibition of human CA9 assessed as inhibition constant. The procedure, abridged: (§1)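 Esterase activity of the hCA isoform was followed spectrophotometrically by Verpoorte's method, as the rise in absorbance at 348 nm with p-nitrophenyl acetate as substrate. Increasing inhibitor concentrations were incubated with the substrate, from 1 mg mL−1 DMSO stocks, to derive KI. Results are means of triplicate assays ± SEM.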

The next assay has as its target Carbonic anhydrase 12 (Homo sapiens, UniProt O43570). In words: Inhibition of human CA12 assessed as inhibition constant. The procedure, abridged: as §1
A further assay deals with Hep 3B2. In words: Cytotoxicity against human Hep3B cells assessed as cell viability measured after 48 hrs by MTT assay. (Formazan colour is commonly taken as a measure of viable cells.)
The test system of another assay is L929. In words: Cytotoxicity against mouse L929 cells assessed as cell viability measured after 48 hrs by MTT assay. The conditions noted are these: L929, 48 h.
A further assay deals with A549. The experiment in a line: Cytotoxicity against human A549 cells assessed as cell viability measured after 48 hrs by MTT assay. The conditions noted are these: A549, 48 h.

In general, Ki refers to the dissociation constant of the complex between target and ligand, obtained from inhibition or displacement. Usually IC50 stands for the midpoint of a concentration-inhibition curve.

Carbonic anhydrase 12, sequence (O43570 whole entry): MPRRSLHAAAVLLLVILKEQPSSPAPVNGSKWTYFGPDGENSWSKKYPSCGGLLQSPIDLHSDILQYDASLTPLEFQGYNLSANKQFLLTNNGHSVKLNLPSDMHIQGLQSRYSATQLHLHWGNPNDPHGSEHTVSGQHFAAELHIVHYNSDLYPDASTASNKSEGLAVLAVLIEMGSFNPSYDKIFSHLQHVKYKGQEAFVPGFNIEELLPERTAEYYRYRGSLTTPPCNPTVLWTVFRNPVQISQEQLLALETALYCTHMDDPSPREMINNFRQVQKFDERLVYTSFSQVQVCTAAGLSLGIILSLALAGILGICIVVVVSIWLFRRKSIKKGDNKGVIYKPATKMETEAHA

In the case of `CCCCCCCO/N=C(/C)c1nnn(-c2ccc(S(N)(=O)=O)cc2)c1C`, the results for the Ki at Carbonic anhydrase 9 and on Carbonic anhydrase 12 were 196 nM and 117 nM, respectively.
As to `O=c1[nH]cc(F)c(=O)[nH]1` [FLUOROURACIL], the IC50 in the assay with Hep 3B2 turned out to be 60.6 µM; in the assay on L929, 14 µM; with A549 it was 100 µM.
